Screening results (PubChem)
M1 antag = blocks the rat M1 muscarinic receptor response to acetylcholine. P08482. CHO-M1 cells, Fluo-4 calcium, ACh EC80 antagonist mode; stronger effect = lower value. B-score at 10 µM. 3.4% of 64,000 active;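 active = calcium fluorescence response, raw or row-and-column corrected B-score, differing from the plate sample mean either way at a set confidence level, mostly lower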
RORa activator = activators of human nuclear receptor RORA. P35398. CHO-K1 Gal4-RORA LBD luciferase reporter, luminescence; percent increase over mock-subtracted basal signal. activation, % at 10 µM. 1.5% of 65,000 active;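 active = activation above the mean of all tested compounds plus 3 SD, cut at about 49% in these data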;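 note: 0% = DMSO-treated RORA cells and 100% = added signal equal to DMSO minus mock-transfected cells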
Target sequence (P35398 whole entry, looked up, the tested form may be a part): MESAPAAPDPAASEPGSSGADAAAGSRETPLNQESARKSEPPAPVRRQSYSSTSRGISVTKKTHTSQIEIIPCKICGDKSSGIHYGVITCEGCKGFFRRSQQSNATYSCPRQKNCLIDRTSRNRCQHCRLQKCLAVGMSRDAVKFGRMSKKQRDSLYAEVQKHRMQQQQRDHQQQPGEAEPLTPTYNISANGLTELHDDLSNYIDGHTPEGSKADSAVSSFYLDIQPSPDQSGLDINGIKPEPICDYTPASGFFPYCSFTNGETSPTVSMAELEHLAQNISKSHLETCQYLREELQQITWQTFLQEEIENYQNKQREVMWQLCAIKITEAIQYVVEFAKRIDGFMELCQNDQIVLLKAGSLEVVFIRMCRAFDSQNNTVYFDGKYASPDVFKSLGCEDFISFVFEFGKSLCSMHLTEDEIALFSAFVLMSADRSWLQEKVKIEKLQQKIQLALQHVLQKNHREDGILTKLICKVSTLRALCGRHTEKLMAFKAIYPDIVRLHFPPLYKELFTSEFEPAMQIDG
mHtt clearance = compounds clearing mutant huntingtin protein; HeLa Exon1htt(103Q)mCFP, aggregate imaging; zero = plate's median compound well; inhibition, % at 1.5 µM; 0.42% of 47,000 active;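 active = inhibition of aggregate fluorescence above about 70%, also judged a hit by eye on the cell image, limit read from the data, passing the limit was not always enough; inconclusive = no rule stated for this call; inactive = not judged a hit on image review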;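 note: cells exposed to compound for three days before fixation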
D1 allo mod = allosteric modulators of human D1 dopamine receptor; B-score at 10 µM; AID 641; 5.9% of 58,000 active; P21728; HEK293 D1, CRE-luciferase, dopamine EC30 potentiation; actives deviate in either direction;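 active = luminescence count or its row- and column-corrected plate score outside the 99.7% band of the plate's sample wells, on either side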
SF1 activator = activates the human nuclear receptor SF-1. CHO-K1 Gal4-SF-1 LBD luciferase reporter; % increase over DMSO SF-1-specific signal. activation, % at 10 µM. 1.9% of 65,000 active;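 active = activation above the mean activation of all tested compounds plus 3 SD, cut at about 50% in these data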
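material = CHO-K1 cells with Gal4–hSF-1 LBD chimera plus Gal4-driven luciferase | compound = 10 µM single point, 1% DMSO | incubation = 20 h compound exposure at 37 °C after 1 h cell settling | measured by = SteadyLite luciferase luminescence | evaluation = percent activation relative to DMSO median and mock-transfected background | control set = DMSO negative control and −SF1 background wells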
M1 ag = activates the M1 muscarinic receptor; CHO-M1 cells, Fluo-4 calcium fluorescence, agonist mode; stronger effect = higher value; B-score at 10 µM; 3% of 64,000 active; AID 626;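 active = fluorescence rise, raw or as B-score row- and column-corrected plate score, outside the 99.7% band of its plate's samples, either direction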
M1 antag conf = confirmation of rat M1 muscarinic receptor antagonists; shares compounds with M1 antag; CHO-M1 cells, Fluo-4 calcium, ACh EC80 antagonism; stronger effect = lower value; calcium response (max-min fluorescence) at 10 µM; 43% of 1,700 active; AID 677;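 active = calcium response below the same-plate mean of wells given acetylcholine alone at its 80%-effect dose, minus 3 SD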;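 note: raw fluorescence intensity difference in arbitrary instrument units and not normalized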
mGluR4 antag = mGluR4 (human) activity, M1 antagonist secondary assay; fluorescence response (max-min) at 10 µM; shares compounds with M1 antag; CHO-mGluR4 calcium flux, Fluo-4 fluorescence, glutamate EC80; stronger effect = lower value; 0.9% of 1,700 active;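 active = fluorescence response below the plate's average for near-maximal glutamate wells, less 3 SD of those wells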;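 note: raw unnormalized fluorescence span taken in the window right after glutamate addition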
Starred values were filed as active, the others as inactive; ? = inconclusive; nt = no result given. An excerpt weighted towards active compounds, which were near 11% of everything screened.

SMILES	M1 antag	RORa activator	mHtt clearance	D1 allo mod	SF1 activator	M1 ag	M1 antag conf	mGluR4 antag
CCOC(=O)c1c(NC(=O)CSc2nnc(CNc3ccc(Cl)cc3)o2)sc(C)c1C	nt	nt	29.9	nt	nt	nt	nt	nt
CC(=O)Nc1c2c(nn1-c1ccc(C)cc1C)CSC2	-1.92*	-4.0	19.5	-1.4	10.0	-0.309	641	259
COC(=O)Nc1nnc(Cc2ccccc2)s1	-16.5*	8.5	49.8	0.405	-4.8	0.134	593	259
COc1ccc(NC2=NCCC(=O)N2Cc2cccs2)cc1	0.0637	-20.9	-61.9	0.261	-3.3	-0.0674	nt	nt
COc1ccc(NC(=O)C2(N(CC(C)C)C(=O)Cn3nnnc3N)CCCCC2)cc1	0.114	1.5	nt	-0.0312	-13.1	0.531	nt	nt
O=c1ccc2cc3c([nH]c4ccc(Br)cc43)oc-2c1O	-1.43*	-9.6	-110.7	0.512	1.3	0.23	629	227
OCCN=C(c1ccccc1)C12CN3CN(CN(C3)C1)C2	-2.4*	4.3	nt	nt	-9.7	-0.866	466	215
CCN1CCN(c2ccc(NC(=O)COc3ccccc3Cl)cc2)CC1	-8.96*	1.8	nt	-4.95*	-11.8	0.00174	322*	168
NC/C(=N\O)c1ccc(Cl)cc1Cl	0.0878	0.1	nt	-0.566	-3.6	-0.324	nt	nt
N#CCSc1nnc(Cc2ccc3c(c2)OCO3)o1	0.0365	-18.2	67.5	-1.18	13.9	-1.35	nt	nt
Cn1c(C(=O)N2CCCC(C(=O)NCCc3ccccc3)C2)cc2sccc21 (stereo unspecified)	-6.11*	0.9	nt	-0.481	4.2	-1.12	328*	248
CCOc1ccc(C2=Nn3c(nnc3-c3ccccn3)SC2)cc1	-3.15*	0.5	12.0	nt	12.3	1.36	653	234
Cc1nn(C)c(C)c1S(=O)(=O)N1CCCC(C(=O)N2CCN(c3ccccc3)CC2)C1 (stereo unspecified)	-2.27*	4.2	57.7	-0.193	-10.1	-0.739	617	257
Cc1cc(C)n(CC2CC(=O)N(c3ccc(Cl)c(Cl)c3)C2=O)n1 (stereo unspecified)	-2.59*	-6.8	nt	0.505	1.3	-0.497	717	222
Cc1ccc(N=C2SCCCN2C(=O)c2ccco2)cc1Cl	-1.94*	-21.2	nt	-0.27	-3.8	-0.324	532*	240
CCN1CCN(c2ccc(NC(=O)c3cccnc3)cc2Cl)CC1	-3.56*	14.0	nt	-1.28	15.6	-0.863	460*	190
COc1cccc(N2C(=O)C3C(C2=O)C2C=CC3C23CC3)c1 (stereo unspecified)	-3.13*	-1.9	-21.9	nt	6.0	0.116	655	190
CCNC(=O)c1cc2c(=O)n3cccc(C)c3nc2n(Cc2ccc(C)cc2)c1=N	-2.87*	7.3	nt	0.36	8.3	0.794	609	198
Cc1ccc2c(CC(=O)Nc3ccc(N4CCN(C)CC4)cc3C)coc2c1	-3.17*	11.3	nt	-4.7*	10.5	-1.4	334*	247
Cn1c(CCN2CCOCC2)nc2cc(NC(=O)COc3ccccc3)ccc21	-3.68*	18.2	15.4	-0.751	-0.2	-0.196	581	174
CCn1c(=O)cc(SCC(=O)NCCN2CCN(Cc3ccccc3)CC2)c2ccccc21	-3.55*	-5.5	-24.0	0.853	-1.2	1.31	499	224
COc1cccc(-c2csc(NC(C)=O)n2)c1	-0.808	39.6	nt	-0.00806	46.0	-0.184	nt	nt
Cn1c(CN2CCCCC2)nc2cc(NC(=O)c3ccccc3)ccc21	-2.77*	12.9	-27.2	nt	14.9	0.0338	472	208
CCOC(=O)c1c(N)nn(C(=O)C(C)(C)C)c1-c1ccccc1	-0.394	-3.9	33.5	1.52	5.2	-0.0382	nt	nt
c1ccc2c(c1)C(=NCC1CCCO1)NC2=NCC1CCCO1 (stereo unspecified)	0.607	19.4	10.3	-0.826	13.4	0.322	nt	nt
SMILES	M1 antag	RORa activator	mHtt clearance	D1 allo mod	SF1 activator	M1 ag	M1 antag conf	mGluR4 antag
CCOC(=O)c1c(-c2ccccc2)csc1NC(=O)C1CCCO1 (stereo unspecified)	nt	nt	-45.0	nt	nt	nt	nt	nt
Cc1ccc(C(C(=O)NC2CCCC2)N(Cc2cccnc2)C(=O)c2snc(C(N)=O)c2N)o1 (stereo unspecified)	-0.32*	9.8	nt	0.00148	6.9	-0.0278	600	221
Cc1ccc2[nH]c(=O)c(CN(CCCN3CCOCC3)C(=O)Nc3cccc(Cl)c3)cc2c1	0.00856	-12.2	nt	-0.899	2.6	1.08	nt	nt
O=S(=O)(c1ccc2c(c1)OCCO2)N1CCC(O)(c2ccc(Cl)cc2)CC1	-8.69*	12.7	-26.8	-1.99	9.3	-0.658	475*	260
Cc1sc2ncnc(SCc3ccco3)c2c1C	0.197	-8.1	28.2	0.535	-12.4	1.36	nt	nt
O=C(NC1(C(F)(F)F)NC(=O)N(C2CCCCC2)C1=O)c1cccs1 (stereo unspecified)	-0.111	-13.1	nt	0.0285	-10.2	0.187	nt	nt
CC1CCN(CCCn2c(=S)[nH]c3ccccc3c2=O)CC1	-0.474	-3.1	1.7	-0.711	5.2	0.043	nt	nt
CCCOC(=O)c1ccc(OCC(O)CN2CCN(C(=O)c3ccccc3)CC2)cc1 (stereo unspecified)	-2.04*	-0.3	14.5	0.303	10.8	-0.361	502	240
CCOC(=O)c1c(C)oc2ccc(O)c(CN(C)C)c12	-1.3*	-8.5	nt	-1.34	-10.3	-0.00901	460	234
C=CCOc1c(CNc2nccs2)cccc1OCC	1.08	-12.9	-31.7	-0.959	-18.2	0.42	nt	nt
Cc1nc2scc(-c3ccccc3)c2c(=O)n1N	0.141	-13.2	nt	nt	-12.3	-0.168	nt	nt
Cc1ccc(S(=O)(=O)NC2=NCN(C3CCCCC3)CN2)cc1	-0.52	-4.5	-13.6	0.256	-4.8	-0.0154	nt	nt
CCOC(=O)C1=C(N)n2c(s/c(=C/c3ccco3)c2=O)=C(C(=O)OC)C1c1ccco1 (stereo unspecified)	0.477	5.3	-10.2	1.49	-1.6	-1.14	nt	nt
Cc1cc(C)c2cc(CN(CC3CCCO3)C(=O)NC3CCCCC3)c(=O)[nH]c2c1 (stereo unspecified)	-3.38*	-3.4	nt	2.26	7.2	0.0378	469	247
COc1ccc2oc(C(=O)c3ccccc3)c(NC(=O)CN3CCN(C)CC3)c2c1	-3.21*	-10.9	nt	0.117	-28.8	0.232	416	252
Cc1ccc(S(=O)(=O)N(Cc2cc3cc4c(cc3[nH]c2=O)OCCO4)CC2CCCO2)cc1 (stereo unspecified)	0.201	-6.7	nt	0.932	-25.8	-0.513	nt	nt
O=c1cc(CSc2nnc(COc3ccccc3Cl)o2)nc2sccn12	-0.133	-5.6	nt	2.43	-5.2	-1.47	nt	nt
